Measurements of several laboratories.
Observed: DPPH scavenging

O=C(Cc1c[nH]c2ccccc12)Nc1ccc(F)cc1F — IC50: 1710 nM
COc1ccc(-c2nc3cc(C)c(C)cc3[nH]2)cc1OCc1ccccc1 — IC50 (absorbance): 1820 nM
Cc1c(C)c2c(c(C)c1O)CC[C@@](C)(CCC[C@H](C)CCC[C@H](C)CCCC(C)C)O2 — IC50 (absorbance): 11.3 µg/mL
COc1cc(C(CC(=O)c2ccc([N+](=O)[O-])cc2)NCCc2ccc(O)c(O)c2)ccc1O (centres unmarked) — IC50: 14.6 µg/mL
O=C1O[C@H]([C@@H](O)CO)C(O)=C1O — IC50: 4.8 µg/mL
COc1ccc(NC(=O)Cc2c[nH]c3ccccc23)cc1 — IC50: 1040 nM
COc1cc(C(CC(=O)c2ccc(C(C)(C)C)cc2)NCCc2ccc(O)c(O)c2)ccc1O (centres unmarked) — IC50: 15.6 µg/mL
COc1cc(-c2oc3cc(O)cc(O)c3c(=O)c2O[C@@H]2O[C@H](CO)[C@@H](O)[C@H](O)[C@H]2O)ccc1O — IC50 (absorbance): > 500000 nM
O=C(Cc1c[nH]c2ccccc12)Nc1cccc(F)c1 — IC50: 1530 nM
CCOC(=O)c1cc(O)c(O)c(O)c1 — IC50 (absorbance): 43400 nM
COc1cc(C=Cc2cc(-c3ccccc3)nc(O)n2)ccc1O — IC50: 24 µg/mL
COc1ccc(OC)c(NC(=O)Cc2c[nH]c3ccccc23)c1 — IC50: 2000 nM
COc1cc(C=CC(=O)CC(c2ccc([N+](=O)[O-])cc2)n2ccnc2)ccc1O (centres unmarked) — IC50: 26.9 µg/mL
COc1cc(C(CC(=O)c2ccc(C)cc2)NCCc2ccc(O)c(O)c2)ccc1O (centres unmarked) — IC50: 21.1 µg/mL
Cc1ccc(C)c(NC(=O)Cc2c[nH]c3ccccc23)c1 — IC50: 1790 nM
O=c1c(O[C@@H]2O[C@H](CO)[C@@H](O)[C@H](O)[C@H]2O)c(-c2ccc(O)c(O)c2)oc2cc(O)cc(O)c12 — IC50 (absorbance): 90500 nM
Clc1ccc2[nH]c(-c3cccc(OCc4ccccc4)c3)nc2c1 — IC50 (absorbance): 1820 nM
O=C(OC[C@H]1O[C@@H](OC(=O)c2cc(O)c(O)c(O)c2)[C@H](OC(=O)c2cc(O)c(O)c(O)c2)[C@@H](OC(=O)c2cc(O)c(O)c(O)c2)[C@@H]1O)c1cc(O)c(O)c(O)c1 — IC50 (absorbance): 11900 nM
COc1cc(C(CC(=O)c2ccc(Br)cc2)NCCc2ccc(O)c(O)c2)ccc1O (centres unmarked) — IC50: 15.2 µg/mL
COc1ccc(-c2nc3cc(F)ccc3[nH]2)cc1OCc1ccccc1 — IC50 (absorbance): 2580 nM
